Laboratory results as given in ChEMBL document CHEMBL5113496, “A systematic exploration of boceprevir-based main protease inhibitors as SARS-CoV-2 antivirals” (Eur J Med Chem, 2022).

How the values were obtained:
[1] = Cytotoxicity against HEK293T/17 cells assessed as inhibition of cell growth incubated for 48 hrs by MTT assay; type: toxicity, cell-based; conditions: human, hek293t/17, 48 h
In short: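 293T cells seeded and held 24 h at 37 °C, 5% CO2, then exposed in triplicate for 48 h to a range of compound concentrations. Compounds were taken from DMSO stocks and diluted in culture medium. Viability was read by MTT. CC50 was taken from normalised % viability plotted against log10 concentration.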

SARS-CoV-2 [2] = experiment: Antiviral activity against SARS-CoV2 USA-WA1/2020 infected in African green monkey Vero E6 cells assessed as reduction in viral plaques incubated for 3 days by plaque reduction neutralization test; type: functional, organism-based; conditions: Severe acute respiratory syndrome coronavirus 2, USA-WA1/2020, Vero C1008, 72 h
SARS-CoV-2 [3] = experiment: Antiviral activity against SARS-CoV2 Beta infected in African green monkey Vero E6 cells assessed as reduction in viral plaques incubated for 3 days by plaque reduction neutralization test; type: functional, organism-based; conditions: Severe acute respiratory syndrome coronavirus 2, Beta, Vero C1008, 72 h
SARS-CoV-2 [4] = experiment: Antiviral activity against SARS-CoV2 Delta infected in African green monkey Vero E6 cells assessed as reduction in viral plaques incubated for 3 days by plaque reduction neutralization test; type: functional, organism-based; conditions: Severe acute respiratory syndrome coronavirus 2, Delta, Vero C1008, 72 h

C[C@@H](OC(C)(C)C)[C@H](NC(=O)OCc1ccccc1)C(=O)N1C[C@H]2[C@@H]([C@H]1C(=O)N[C@H](C=O)C[C@@H]1CCNC1=O)C2(C)C gave a CC50 [1] of 163 µM, an EC50 (SARS-CoV-2 [2]) of 1080 nM and an EC50 (SARS-CoV-2 [3]) of 2280 nM. For the same molecule, the EC50 (SARS-CoV-2 [4]) was 750 nM.

For CC(C)(C)[C@H](NC(=O)OCc1ccccc1)C(=O)N1C[C@H]2[C@@H]([C@H]1C(=O)N[C@H](C=O)C[C@@H]1CCNC1=O)C2(C)C, the CC50 [1] was 144 µM, the EC50 (SARS-CoV-2 [2]) was 2940 nM and the EC50 (SARS-CoV-2 [3]) was 860 nM. The EC50 (SARS-CoV-2 [4]) was 1040 nM.

Work on CC(C)(C)OC(=O)N[C@H](C(=O)N1C[C@H]2[C@@H]([C@H]1C(=O)N[C@H](C=O)C[C@@H]1CCNC1=O)C2(C)C)C(C)(C)C yielded a CC50 [1] of 34.2 µM, an EC50 (SARS-CoV-2 [2]) of 610 nM and an EC50 (SARS-CoV-2 [4]) of 1000 nM.
